Assay results as given in paper PMC11112715 (ACS Omega, 2024).
Like-named read-outs stand apart in the source and are kept apart here.

What was measured:
[1] = system: SCC-9 cells (human tongue oral squamous cell carcinoma); assay: MTT cell viability assay in SCC-9 cells; type: cell-based; settings: for IC50: read-out: IC50 SSC9 oral squamous cell carcinoma; for Selectivity index (S.I.): IC50 in NIH3T3 / IC50 in SCC-9
Summary of the method: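 SCC-9 tongue OSCC cells from ATCC, grown in 1:1 DMEM/F12 with 10% FBS and 400 ng/mL hydrocortisone, 37 °C, 5% CO2. Plated at 5 × 10³ cells/well in triplicate, 48 h with graded test compound doses against matched DMSO (100% viability). MTT for 4 h, formazan in methanol/DMSO 1:1, absorbance 560 nm minus 670 nm. S.I. = IC50 NIH3T3 / IC50 SCC-9.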

[2] = system: NIH3T3 mouse fibroblast cells; assay: MTT cell viability assay in NIH3T3 normal fibroblasts; type: cell-based; settings: read-out: IC50 NIH3T3 normal mouse fibroblasts
Summary of the method: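 NIH3T3 fibroblasts from ATCC, kept in DMEM with 10% FBS at 37 °C, 5% CO2. Seeded at 5 × 10³ cells/well in triplicate and exposed to a range of test compound concentrations for 48 h; DMSO diluted in medium at matching levels set 100% viability. MTT in medium for 4 h, formazan dissolved in 1:1 methanol/DMSO, A560 read minus 670 nm background.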

SCC-9 cells = assay: Cell cycle progression and cell death, propidium iodide flow cytometry; type: cell-based, human; settings: 48 h, compared to negative control

Row | Compound | IC50 ([1]; Homo sapiens, SCC-9, 48 h) [µM] | Selectivity index (S.I.) [1] | IC50 ([2]; Mus musculus, NIH3T3, 48 h) [µM] | Effect on proportion of cells in G0/G1 phase (SCC-9 cells) | Effect on DNA fragmentation (SCC-9 cells) | Effect on cells in G2/M phases (SCC-9 cells) | IC50 ([1]; MTT, 48 h treatment) [µM] | IC50 ([2]; MTT, 48 h treatment) [µM]
1 | O=C1C=C(OCC#C[Se]c2ccccc2)C(=O)c2ccccc21 [Compound 9a, 2-((3-(Phenylselanyl)prop-2-yn-1-yl)oxy)naphthalene-1,4-dione] | 31.9 | 2.62 | 83.6 | – | – | – | – | –
2 | Cc1ccc([Se]C#CCOC2=CC(=O)c3ccccc3C2=O)cc1 [Compound 9b, 2-((3-(p-Tolylselanyl)prop-2-yn-1-yl)oxy)naphthalene-1,4-dione] | 17.1 | 0.52 | 8.93 | – | – | – | – | –
3 | COc1ccc([Se]C#CCOC2=CC(=O)c3ccccc3C2=O)cc1 [Compound 9c, 2-((3-((4-Methoxyphenyl)selanyl)prop-2-yn-1-yl)oxy)naphthalene-1,4-dione] | 24.8 | 1.10 | 27.2 | increased numbers of cells in the G0/G1 phase | – | – | – | –
4 | O=C1C=C(OCC#C[Se]c2ccc(F)cc2)C(=O)c2ccccc21 [Compound 9d, 2-((3-((4-Fluorophenyl)selanyl)prop-2-yn-1-yl)oxy)naphthalene-1,4-dione] | 23.5 | 1.03 | 24.2 | – | – | – | – | –
5 | O=C1C=C(OCC#C[Se]c2ccc(Cl)cc2)C(=O)c2ccccc21 [Compound 9e, 2-((3-((4-Chlorophenyl)selanyl)prop-2-yn-1-yl)oxy)naphthalene-1,4-dione] | 65.4 | – | – | – | – | – | – | –
6 | O=C1C=C(OCC#C[Se]c2ccc(C(F)(F)F)cc2)C(=O)c2ccccc21 [Compound 9f, 2-((3-((4-(Trifluoromethyl)phenyl)selanyl)prop-2-yn-1-yl)oxy)naphthalene-1,4-dione] | 31.7 | 1.78 | 56.5 | increased numbers of cells in the G0/G1 phase | increased DNA fragmentation | marked reduction of cells in the G2/M phases | – | –
7 | O=C1C=C(OCC#C[Se]c2ccc3ccccc3c2)C(=O)c2ccccc21 [Compound 9g, 2-((3-(Naphthalen-2-ylselanyl)prop-2-yn-1-yl)oxy)naphthalene-1,4-Dione] | 68.2 | – | – | – | – | – | – | –
8 | Cc1cc(C)c([Se]C#CCOC2=CC(=O)c3ccccc3C2=O)c(C)c1 [Compound 9h, 2-((3-(Mesitylselanyl)prop-2-yn-1-yl)oxy)naphthalene-1,4-dione] | 49 | – | – | – | – | – | – | –
9 | CCCC[Se]C#CCOC1=CC(=O)c2ccccc2C1=O [Compound 9i, 2-((3-(Butylselanyl)prop-2-yn-1-yl)oxy)naphthalene-1,4-dione] | 37.4 | – | – | – | – | – | – | –
10 | O=C1C=C(OCC#C[Te]c2ccccc2)C(=O)c2ccccc21 [Compound 10a, 2-((3-(Phenyltellanyl)prop-2-yn-1-yl)oxy)naphthalene-1,4-dione] | 1.65 | 3.53 | 5.83 | significantly decreased the proportion of cells in the G0/G1 phase | increased DNA fragmentation | no apparent alteration in the percentage of cells in the G2/M phases | – | –
11 | Cc1ccc([Te]C#CCOC2=CC(=O)c3ccccc3C2=O)cc1 [Compound 10b, 2-((3-(p-Tolyltellanyl)prop-2-yn-1-yl)oxy)naphthalene-1,4-dione] | 4 | 0.57 | 2.27 | significantly decreased the proportion of cells in the G0/G1 phase | increased DNA fragmentation | no apparent alteration in the percentage of cells in the G2/M phases | – | –
12 | O=C1C=C(OCC#C[Te]c2ccc(Cl)cc2)C(=O)c2ccccc21 [Compound 10c, 2-((3-((4-Chlorophenyl)tellanyl)prop-2-yn-1-yl)oxy)naphthalene-1,4-dione] | 2.89 | 1.70 | 4.9 | – | increased DNA fragmentation | marked reduction of cells in the G2/M phases | – | –
13 | C#CCOC1=C(Sc2ccccc2)C(=O)c2ccccc2C1=O [Compound 11, 2-(Phenylthio)-3-(prop-2-yn-1-yloxy)naphthalene-1,4-dione] | 62.3 | – | – | – | – | – | – | –
14 | N.N.O=C([O-])C1(C(=O)[O-])CCC1.[Pt+2] [carboplatin, reference compound] | – | 0.27 | – | – | – | – | 572 | 156
15 | COc1cccc2c1C(=O)c1c(O)c3c(c(O)c1C2=O)C[C@@](O)(C(=O)CO)C[C@@H]3O[C@H]1C[C@H](N)[C@H](O)[C@H](C)O1 [doxorubicin, reference compound] | 2.71 | 0.61 | 1.66 | – | – | – | – | –
